Data on 22 molecules can be found in PubChem BioAssay AID588842 (Broad Institute, 2011).

Records with an inconclusive call do not appear. Calls of active or inactive are those of the source.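 Rule for the calls: active = cytotoxic compounds whose fitted half-effect concentration is at most twice the top tested dose in every test run; inconclusive = test runs disagree, or a flat moderate drop, or a poor fit; inactive = inactive in every run, including wrong-direction effects.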

Test system in one assay: not listed separately
Put plainly: cytotoxicity in ldlA[mSR-BI] CHO cells, dose response, cytotoxicity control for HDL uptake inhibitor project, cell-based, CellTiter-Glo ATP, 24 h, dry powder, set 4 (AID 588842). To be noted: ldlA[mSR-BI] CHO cells viability, CellTiter-Glo ATP, 24 h; at 35 µM (top of the series). The gist of the method:
(§1)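 Schedule: 24 h compound exposure at 37 °C, then 10 min CellTiter-Glo incubation. Assay system: ldlA[mSR-BI] cells. Quantity: 4,000 cells/well. Signal: luciferase luminescence reporting cellular ATP, CellTiter-Glo reagent.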
(In general: ATP-based viability assays read luminescence as a measure of living cells.)
Consider `CC(C(=O)NC1CCCC1)N(C(=O)Cc1ccccc1)C1CCCCC1` (configuration not stated), for which the activity change, negative = cytotoxicity is -1.74% (inactive).

Take `CCC(=O)N1CCc2cc(-c3csc(NC(=O)c4ccc(OC)cc4)n3)ccc21`: the activity change, negative = cytotoxicity is -11.6% (inactive).

In the case of `CCC(=O)N1CCc2cc(-c3csc(N)n3)ccc21`, the activity change, negative = cytotoxicity is -18.4% (inactive).

As to `CCC(=O)N1CCc2cc(-c3csc(NC(=O)c4ccco4)n3)ccc21`, the activity change, negative = cytotoxicity was -17.6% (inactive).

In the case of `CCC(=O)N1CCc2cc(-c3csc(NC(=O)c4ccc(Cl)cc4)n3)ccc21`, the activity change, negative = cytotoxicity is -5.95% (inactive).

For `CCC(=O)N1CCc2cc(-c3csc(NC(=O)c4ccncc4)n3)ccc21`, the activity change, negative = cytotoxicity was -2.04% (inactive).

As for `O=C(Nc1nc(-c2ccc3c(c2)CCN3S(=O)(=O)c2ccccc2)cs1)c1ccco1`, the activity change, negative = cytotoxicity was -30.8% (inactive).

Take `C[C@@H]1CN([C@H](C)CO)C(=O)c2cc(NC(=O)Cc3cn(C)c4ccccc34)ccc2O[C@H]1CN(C)S(=O)(=O)c1ccc(Cl)cc1`: the activity change, negative = cytotoxicity was -19% (inactive).

As for `CCC(=O)N1CCc2cc(-c3csc(NC(=O)c4ccoc4)n3)ccc21`, the activity change, negative = cytotoxicity is -8.58% (inactive).

Consider `CC(C(=O)NC1CCCC1)N(C(=O)Cn1nnc(-c2ccc3c(c2)OCO3)n1)C1CCCCC1` (configuration not stated), for which the activity change, negative = cytotoxicity was -16.1% (inactive).

On to `CCC(=O)N1CCc2cc(-c3csc(NC(=O)c4cnco4)n3)ccc21`, for which the activity change, negative = cytotoxicity was -1.99% (inactive).

Take `CCC(=O)N1CCc2cc(-c3csc(NC(=O)c4cccnc4)n3)ccc21`: the activity change, negative = cytotoxicity was -3.5% (inactive).

As to `COc1ccc(-c2nnn(CC(=O)N(C3CCCCC3)C(C)C(=O)NC3CCCC3)n2)cc1OC` (configuration not stated), the activity change, negative = cytotoxicity was -11.1% (inactive).

The same assay, now with this note: ldlA[mSR-BI] CHO cells viability, CellTiter-Glo ATP, 24 h; at 68 µM (top of the series).
On to `CCOc1ccc(NC(=O)CN2CCN(CC(=O)Nc3cc(OC)cc(OC)c3)CC2)cc1`, for which the activity change, negative = cytotoxicity is -20% (inactive).

For the next assay, the system named is ldlA[mSR-BI] CHO cells viability, CellTiter-Glo ATP, 24 h. Described as above.
Settings: not given
The gist of the method:
as §1
By AC50 is commonly meant the midpoint of the concentration-response curve, whichever way the signal moves. Regarding `CCC(=O)N1CCc2cc(-c3csc(NC(=O)c4ccccc4)n3)ccc21`, the AC50 is 67.8 µM.

Turning to `CCC(=O)N1CCc2cc(-c3csc(NC(=O)c4ccc(F)cc4)n3)ccc21`, the AC50 is 48.2 µM.

On to `CCOc1ccccc1/C=C/c1onc(C)c1S(=O)(=O)N1CCC(C(=O)NC(C)(C)C)CC1`, for which the AC50 is 30.1 µM.

With `CC(C)NC(=O)Nc1cccc2c1O[C@H](CN(C)Cc1ccc(Cl)c(Cl)c1)[C@@H](C)CN([C@@H](C)CO)C2=O`, the AC50 is 58 µM.

Regarding `CCCCCCC1CCC/C1=N\NC(N)=S` (configuration not stated), the AC50 is 3.86 µM.

Consider `C[C@@H]1CN([C@H](C)CO)C(=O)c2cc(NC(=O)Cc3cn(C)c4ccccc34)ccc2O[C@H]1CN(C)S(=O)(=O)c1ccc(F)cc1`, for which the AC50 was 47.7 µM.

Regarding `COc1c(NC(=O)C(=O)c2ccc(OCCN3CCOCC3)c3ccccc23)cc(C(C)(C)C)cc1NS(C)(=O)=O`, the AC50 was 15.5 µM.

In the case of `C[C@H]1CN([C@@H](C)CO)C(=O)c2cccc(NC(=O)Nc3ccccc3)c2O[C@@H]1CN(C)Cc1ccc(Cl)c(Cl)c1`, the AC50 is 29.8 µM.
